Source: ChEMBL document CHEMBL1759961, “Alkyl piperidine and piperazine hydroxamic acids as HDAC inhibitors” (Bioorg Med Chem Lett, 2011)

Assays:
[1] = target: T1, Histone deacetylase (Homo sapiens) (UniProt Q13547+O15379+Q9UBN7+Q92769+Q9UQL6+Q8WUI4+Q9BY41+Q96DB2+P56524+Q9UKV0+Q969S8); settings: HeLa, at 0.1 µM
[2] = target: T1, Histone deacetylase (Homo sapiens); settings: HeLa, at 1 µM
[3] = target: T1, Histone deacetylase (Homo sapiens); assay: Inhibition of HDAC in human HeLa cells at 50 uM by fluorescent activity assay; type: cell-based
Method in brief: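 HDAC activity was measured with a commercial fluorescent kit using Fluor de Lys substrate plus developer. Compounds were dissolved in DMSO and stored at -80 °C. Fluorophore release was read at excitation 335 nm and emission 460 nm. All experiments were run in triplicate.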

[4] = target: T1, Histone deacetylase (Homo sapiens); settings: HeLa, at 10 µM
Histone deacetylase = assay: Inhibition of HDAC in human HeLa cells by fluorescent activity assay; type: cell-based
HCT-116 = assay: Antiproliferative activity against human HCT116 cells after 5 days by Alamar blue assay; type: functional, cell-based; settings: HCT-116, 120 h

inhibition [1] [%]	inhibition [2] [%]	inhibition [3] [%]	inhibition [4] [%]	IC50 (Histone deacetylase) [µM]	IC50 (HCT-116) [µM]	SMILES
59	69		86	0.09	0.3	O=C(CCCC1CCN(C(=O)NCc2ccccc2)CC1)NO
23	63					O=C(CCCCC1CCN(C(=O)Nc2ccccc2)CC1)NO
11	54					O=C(CCCCC1CCN(C(=O)Cc2ccccc2)CC1)NO
18	49					O=C(CCCCC1CCN(C(=O)NCc2ccccc2)CC1)NO
12	44					O=C(CCCCC1CCN(C(=O)c2ccccc2)CC1)NO
11	30					O=C(CCC1CCN(C(=O)c2ccccc2)CC1)NO
		30	13			O=C(CCCN1CCN(C(=O)c2ccccc2)CC1)NO
36	72	85	80	0.26	5.1	O=C(CCCC1CCN(C(=O)Cc2ccccc2)CC1)NO
		16	0			O=C(NO)C1CCN(C(=O)c2ccccc2)CC1
11		77	69	1.39	17.2	O=C(CCCC1CCN(C(=O)c2ccccc2)CC1)NO
53	81		86	0.1	0.7	O=C(CCCC1CCN(C(=O)Nc2ccccc2)CC1)NO
		41	7			O=C(CC1CCN(C(=O)c2ccccc2)CC1)NO
16	54					O=C(CCCCCC1CCN(C(=O)Nc2ccccc2)CC1)NO
2	24					O=C(CCC1CCN(C(=O)Cc2ccccc2)CC1)NO

More lines, now with the values behind:

SMILES	inhibition [1] [%]	inhibition [2] [%]	inhibition [3] [%]	inhibition [4] [%]	IC50 (Histone deacetylase) [µM]	IC50 (HCT-116) [µM]
O=C(CCCCN1CCN(S(=O)(=O)Cc2ccccc2)CC1)NO	4	9				
O=C(CC1CCN(S(=O)(=O)Cc2ccccc2)CC1)NO			22	21		
O=C(NO)C1CCN(S(=O)(=O)c2ccccc2)CC1			50	29		
O=C(CCC1CCN(S(=O)(=O)c2ccccc2)CC1)NO	9	33				
O=C(CCN1CCN(C(=O)c2ccccc2)CC1)NO	3	3				
O=C(CCCCN1CCN(C(=O)Cc2ccccc2)CC1)NO	19	40				
O=C(CCCC1CCN(S(=O)(=O)c2ccccc2)CC1)NO					0.54	2.7
O=C(CCN1CCN(C(=O)Cc2ccccc2)CC1)NO			2	0		
O=C(CCCCCC1CCN(C(=O)NCc2ccccc2)CC1)NO	20	62				
O=C(CCCCC1CCN(S(=O)(=O)c2ccccc2)CC1)NO	13	45				
O=C(CN1CCN(S(=O)(=O)c2ccccc2)CC1)NO			10	3		
O=C(CN1CCN(S(=O)(=O)Cc2ccccc2)CC1)NO			51	16		
O=C(CCCN1CCN(C(=O)Cc2ccccc2)CC1)NO			52	28		
O=C(NO)C1CCN(C(=O)Cc2ccccc2)CC1			65	33		
O=C(CC1CCN(C(=O)Cc2ccccc2)CC1)NO			61	39		
O=C(CCN1CCN(S(=O)(=O)Cc2ccccc2)CC1)NO			38	1		
O=C(CCCN1CCN(S(=O)(=O)c2ccccc2)CC1)NO			50	30		
O=C(CCC1CCN(S(=O)(=O)Cc2ccccc2)CC1)NO	8	33				
O=C(CCN1CCN(S(=O)(=O)c2ccccc2)CC1)NO			44	14		
O=C(CN1CCN(C(=O)Cc2ccccc2)CC1)NO			19	6		
O=C(CCCCN1CCN(S(=O)(=O)c2ccccc2)CC1)NO	9	12				
O=C(NO)C1CCN(S(=O)(=O)Cc2ccccc2)CC1			33	1		
O=C(CCCCN1CCN(C(=O)c2ccccc2)CC1)NO	3	9				
O=C(CCCC1CCN(S(=O)(=O)Cc2ccccc2)CC1)NO	12		77		0.84	3.2
O=C(CC1CCN(S(=O)(=O)c2ccccc2)CC1)NO			68	41		
O=C(CCCN1CCN(S(=O)(=O)Cc2ccccc2)CC1)NO			19	< 10		
